Assay results from ChEMBL document CHEMBL1765020, “Synthesis and structure-affinity relationships of novel dibenzylideneacetone derivatives as probes for β-amyloid plaques” (J Med Chem, 2011).

What was measured:
[1] = tested on: Spleen; experiment: Biodistribution in ddY mouse spleen at 10 uCi/100 uL, iv after 2 mins by gamma counting; assay type: ADME, organism-based; conditions: in vivo
[2] = tested on: Stomach; experiment: Biodistribution in ddY mouse stomach at 10 uCi/100 uL, iv after 2 mins by gamma counting; assay type: ADME, organism-based; conditions: in vivo
[3] = tested on: Intestine; experiment: Biodistribution in ddY mouse intestine at 10 uCi/100 uL, iv after 2 mins by gamma counting; assay type: ADME, organism-based; conditions: in vivo
In short: (§1)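 Normal female ddY mice (5 weeks, about 20 g; n = 4 per group) received radiotracer iv. Organs were removed and weighed at 2–120 min and counted in a γ-counter. Percent dose per gram of wet tissue was calculated against diluted aliquots of the injected material and reported as mean ± SD.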

[4] = tested on: Lung; experiment: Biodistribution in ddY mouse lung at 10 uCi/100 uL, iv after 2 mins by gamma counting; assay type: ADME, organism-based; conditions: in vivo
[5] = tested on: Heart; experiment: Biodistribution in ddY mouse heart at 10 uCi/100 uL, iv after 2 mins by gamma counting; assay type: ADME, organism-based; conditions: in vivo; in short: as §1
[6] = tested on: Brain; experiment: Biodistribution in ddY mouse brain at 10 uCi/100 uL, iv after 15 mins by gamma counting; assay type: ADME, organism-based; conditions: in vivo, 0.25 h; in short: as §1
[7] = tested on: Blood; experiment: Biodistribution in ddY mouse blood at 10 uCi/100 uL, iv after 15 mins by gamma counting; assay type: ADME, organism-based; conditions: in vivo, 0.25 h; in short: as §1
[8] = tested on: Bone; experiment: Biodistribution in ddY mouse bone at 10 uCi/100 uL, iv after 15 mins by gamma counting; assay type: ADME, organism-based, Bone element; conditions: in vivo, 0.25 h; in short: as §1
[9] = tested on: Liver; experiment: Biodistribution in ddY mouse liver at 10 uCi/100 uL, iv after 15 mins by gamma counting; assay type: ADME, organism-based; conditions: in vivo, 0.25 h
[10] = tested on: Kidney; experiment: Biodistribution in ddY mouse kidney at 10 uCi/100 uL, iv after 15 mins by gamma counting; assay type: ADME, organism-based; conditions: in vivo, 0.25 h
[11] = tested on: Spleen; experiment: Biodistribution in ddY mouse spleen at 10 uCi/100 uL, iv after 15 mins by gamma counting; assay type: ADME, organism-based; conditions: in vivo, 0.25 h
[12] = tested on: Stomach; experiment: Biodistribution in ddY mouse stomach at 10 uCi/100 uL, iv after 15 mins by gamma counting; assay type: ADME, organism-based; conditions: in vivo, 0.25 h
[13] = tested on: Intestine; experiment: Biodistribution in ddY mouse intestine at 10 uCi/100 uL, iv after 15 mins by gamma counting; assay type: ADME, organism-based; conditions: in vivo, 0.25 h; in short: as §1
[14] = tested on: Lung; experiment: Biodistribution in ddY mouse lung at 10 uCi/100 uL, iv after 15 mins by gamma counting; assay type: ADME, organism-based; conditions: in vivo, 0.25 h
[15] = tested on: Heart; experiment: Biodistribution in ddY mouse heart at 10 uCi/100 uL, iv after 15 mins by gamma counting; assay type: ADME, organism-based; conditions: in vivo, 0.25 h; in short: as §1
[16] = tested on: Brain; experiment: Biodistribution in ddY mouse brain at 10 uCi/100 uL, iv after 30 mins by gamma counting; assay type: ADME, organism-based; conditions: in vivo, 0.5 h; in short: as §1
[17] = tested on: Blood; experiment: Biodistribution in ddY mouse blood at 10 uCi/100 uL, iv after 30 mins by gamma counting; assay type: ADME, organism-based; conditions: in vivo, 0.5 h; in short: as §1
[18] = tested on: Bone; experiment: Biodistribution in ddY mouse bone at 10 uCi/100 uL, iv after 30 mins by gamma counting; assay type: ADME, organism-based, Bone element; conditions: in vivo, 0.5 h; in short: as §1
[19] = tested on: Liver; experiment: Biodistribution in ddY mouse liver at 10 uCi/100 uL, iv after 30 mins by gamma counting; assay type: ADME, organism-based; conditions: in vivo, 0.5 h
[20] = tested on: Kidney; experiment: Biodistribution in ddY mouse kidney at 10 uCi/100 uL, iv after 30 mins by gamma counting; assay type: ADME, organism-based; conditions: in vivo, 0.5 h
[21] = tested on: Spleen; experiment: Biodistribution in ddY mouse spleen at 10 uCi/100 uL, iv after 30 mins by gamma counting; assay type: ADME, organism-based; conditions: in vivo, 0.5 h
[22] = tested on: Stomach; experiment: Biodistribution in ddY mouse stomach at 10 uCi/100 uL, iv after 30 mins by gamma counting; assay type: ADME, organism-based; conditions: in vivo, 0.5 h
[23] = tested on: Intestine; experiment: Biodistribution in ddY mouse intestine at 10 uCi/100 uL, iv after 30 mins by gamma counting; assay type: ADME, organism-based; conditions: in vivo, 0.5 h; in short: as §1
[24] = tested on: Lung; experiment: Biodistribution in ddY mouse lung at 10 uCi/100 uL, iv after 30 mins by gamma counting; assay type: ADME, organism-based; conditions: in vivo, 0.5 h
[25] = tested on: Heart; experiment: Biodistribution in ddY mouse heart at 10 uCi/100 uL, iv after 30 mins by gamma counting; assay type: ADME, organism-based; conditions: in vivo, 0.5 h; in short: as §1
[26] = tested on: Brain; experiment: Biodistribution in ddY mouse brain at 10 uCi/100 uL, iv after 60 mins by gamma counting; assay type: ADME, organism-based; conditions: in vivo, 1 h; in short: as §1
[27] = tested on: Blood; experiment: Biodistribution in ddY mouse blood at 10 uCi/100 uL, iv after 60 mins by gamma counting; assay type: ADME, organism-based; conditions: in vivo, 1 h; in short: as §1
[28] = tested on: Bone; experiment: Biodistribution in ddY mouse bone at 10 uCi/100 uL, iv after 60 mins by gamma counting; assay type: ADME, organism-based, Bone element; conditions: in vivo, 1 h; in short: as §1
[29] = tested on: Liver; experiment: Biodistribution in ddY mouse liver at 10 uCi/100 uL, iv after 60 mins by gamma counting; assay type: ADME, organism-based; conditions: in vivo, 1 h
[30] = tested on: Kidney; experiment: Biodistribution in ddY mouse kidney at 10 uCi/100 uL, iv after 60 mins by gamma counting; assay type: ADME, organism-based; conditions: in vivo, 1 h
[31] = tested on: Spleen; experiment: Biodistribution in ddY mouse spleen at 10 uCi/100 uL, iv after 60 mins by gamma counting; assay type: ADME, organism-based; conditions: in vivo, 1 h
[32] = tested on: Stomach; experiment: Biodistribution in ddY mouse stomach at 10 uCi/100 uL, iv after 60 mins by gamma counting; assay type: ADME, organism-based; conditions: in vivo, 1 h
[33] = tested on: Intestine; experiment: Biodistribution in ddY mouse intestine at 10 uCi/100 uL, iv after 60 mins by gamma counting; assay type: ADME, organism-based; conditions: in vivo, 1 h; in short: as §1
[34] = tested on: Lung; experiment: Biodistribution in ddY mouse lung at 10 uCi/100 uL, iv after 60 mins by gamma counting; assay type: ADME, organism-based; conditions: in vivo, 1 h
[35] = tested on: Heart; experiment: Biodistribution in ddY mouse heart at 10 uCi/100 uL, iv after 60 mins by gamma counting; assay type: ADME, organism-based; conditions: in vivo, 1 h; in short: as §1
[36] = tested on: Brain; experiment: Ratio of drug uptake in ddY mouse brain at 10 uCi/100 uL, iv after 2 mins to drug uptake in ddY mouse brain at 10 uCi/100 uL, iv after 60 mins; assay type: ADME, organism-based; conditions: in vivo
In short: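 Normal female ddY mice (5 weeks, about 20 g) received the radiotracer iv, with groups of 4 per time point. At 2 and 60 min, brain and other organs were excised and weighed and counted in a γ-counter. %ID/g wet tissue was taken against diluted injectate aliquots. The ratio is brain %ID/g at 2 min divided by brain %ID/g at 60 min.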

[37] = Partition coefficient, log D of the compound; assay type: physicochemical; conditions: octanol/water
In short: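 Radiotracer partitioned between n-octanol and PBS: vortexed 3 min at room temperature, centrifuged 5 min at 3000 rpm. Weighed samples of the octanol (100 μL) and buffer (500 μL) layers were counted. log D is the log of the ratio of counts per gram, octanol versus PBS.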

[38] = tested on: Brain; experiment: Biodistribution in ddY mouse brain at 10 uCi/100 uL, iv after 2 mins by gamma counting; assay type: ADME, organism-based; conditions: in vivo; in short: as §1
[39] = tested on: Blood; experiment: Biodistribution in ddY mouse blood at 10 uCi/100 uL, iv after 2 mins by gamma counting; assay type: ADME, organism-based; conditions: in vivo; in short: as §1
[40] = tested on: Bone; experiment: Biodistribution in ddY mouse bone at 10 uCi/100 uL, iv after 2 mins by gamma counting; assay type: ADME, organism-based, Bone element; conditions: in vivo; in short: as §1
[41] = tested on: Liver; experiment: Biodistribution in ddY mouse liver at 10 uCi/100 uL, iv after 2 mins by gamma counting; assay type: ADME, organism-based; conditions: in vivo
[42] = tested on: Kidney; experiment: Biodistribution in ddY mouse kidney at 10 uCi/100 uL, iv after 2 mins by gamma counting; assay type: ADME, organism-based; conditions: in vivo

CN(C)c1ccc(/C=C/C(=O)/C=C/c2ccc(OCCOCCOCC[18F])cc2)cc1
Drug uptake [1]: 4.26 % ID/g
Drug uptake [2]: 6.28 % ID/organ
Drug uptake [3]: 4.12 % ID/g
Drug uptake [4]: 12.3 % ID/g
Drug uptake [5]: 7.6 % ID/g
Drug uptake [6]: 1.51 % ID/g
Drug uptake [7]: 3.89 % ID/g
Drug uptake [8]: 2.42 % ID/g
Drug uptake [9]: 24.41 % ID/g
Drug uptake [10]: 12.77 % ID/g
Drug uptake [11]: 6.19 % ID/g
Drug uptake [12]: 7.39 % ID/organ
Drug uptake [13]: 10.53 % ID/g
Drug uptake [14]: 6.34 % ID/g
Drug uptake [15]: 3.33 % ID/g
Drug uptake [16]: 1.04 % ID/g
Drug uptake [17]: 2.46 % ID/g
Drug uptake [18]: 2.08 % ID/g
Drug uptake [19]: 14.07 % ID/g
Drug uptake [20]: 7.13 % ID/g
Drug uptake [21]: 4.46 % ID/g
Drug uptake [22]: 6 % ID/organ
Drug uptake [23]: 17.5 % ID/g
Drug uptake [24]: 3.38 % ID/g
Drug uptake [25]: 1.9 % ID/g
Drug uptake [26]: 0.9 % ID/g
Drug uptake [27]: 1.6 % ID/g
Drug uptake [28]: 2.33 % ID/g
Drug uptake [29]: 6.88 % ID/g
Drug uptake [30]: 3.67 % ID/g
Drug uptake [31]: 1.93 % ID/g
Drug uptake [32]: 3.98 % ID/organ
Drug uptake [33]: 21.57 % ID/g
Drug uptake [34]: 1.86 % ID/g
Drug uptake [35]: 1.47 % ID/g
Ratio [36]: 4.59
logD [37]: 2.97
Drug uptake [38]: 4.13 % ID/g
Drug uptake [39]: 5.38 % ID/g
Drug uptake [40]: 2.88 % ID/g
Drug uptake [41]: 22.32 % ID/g
Drug uptake [42]: 12.95 % ID/g
